From ChEMBL document CHEMBL1129322, “Discovery and optimization of a novel class of orally active nonpeptidic endothelin-A receptor antagonists” (J Med Chem, 1996)

Assays:
Endothelin-1 receptor = molecular target: T1, Endothelin-1 receptor (Homo sapiens, UniProt P25101); assay: Binding affinity towards human Endothelin A receptor by measuring its ability to displace [125I]ET1 from CHO cells; format: cell-based
T1 sequence (P25101 whole entry): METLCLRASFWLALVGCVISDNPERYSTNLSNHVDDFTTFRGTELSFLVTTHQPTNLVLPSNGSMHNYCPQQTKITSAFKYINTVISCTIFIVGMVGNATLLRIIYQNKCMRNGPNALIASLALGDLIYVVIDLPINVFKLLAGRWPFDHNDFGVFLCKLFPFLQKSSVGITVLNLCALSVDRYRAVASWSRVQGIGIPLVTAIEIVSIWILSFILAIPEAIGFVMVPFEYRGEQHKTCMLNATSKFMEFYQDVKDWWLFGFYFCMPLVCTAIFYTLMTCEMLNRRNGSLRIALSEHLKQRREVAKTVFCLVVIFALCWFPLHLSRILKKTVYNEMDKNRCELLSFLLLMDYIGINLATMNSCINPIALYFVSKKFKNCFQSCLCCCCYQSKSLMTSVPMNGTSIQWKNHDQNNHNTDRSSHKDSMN

Oryctolagus cuniculus = species on record: Oryctolagus cuniculus; assay: Functional vascular ET-1 antagonism was determined in rabbit aorta rings with intact endothelium; settings: read-out: pA2 (converted)
Rattus norvegicus [1] = assay: Ability to protect rats from ET-1 induced sudden death in rats after peroral administration; format: functional
How it was run: (§1)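 Male Sprague-Dawley rats (280-320 g) were pretreated orally with antagonist 4 h before a tail-vein injection of ET-1 (6 nmol/kg), which causes severe ECG disturbances and lethality within minutes. Oral doses were 10, 30 or 100 mg/kg. Lethality was scored as deaths/n, and ED100 was taken as the dose giving complete protection.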

[2] = molecular target: T2, Endothelin receptor (Rattus norvegicus) (UniProt P26684+P21451); assay: In vivo prevention of ET-1-induced sudden death in 6 rats by pretreatment with endothelin receptor antagonist at a dose of 30 mg/kg p.o.; format: functional, organism-based; design: dose 30 mg/kg; how it was run: as §1
T2 sequence (P21451 whole entry, looked up): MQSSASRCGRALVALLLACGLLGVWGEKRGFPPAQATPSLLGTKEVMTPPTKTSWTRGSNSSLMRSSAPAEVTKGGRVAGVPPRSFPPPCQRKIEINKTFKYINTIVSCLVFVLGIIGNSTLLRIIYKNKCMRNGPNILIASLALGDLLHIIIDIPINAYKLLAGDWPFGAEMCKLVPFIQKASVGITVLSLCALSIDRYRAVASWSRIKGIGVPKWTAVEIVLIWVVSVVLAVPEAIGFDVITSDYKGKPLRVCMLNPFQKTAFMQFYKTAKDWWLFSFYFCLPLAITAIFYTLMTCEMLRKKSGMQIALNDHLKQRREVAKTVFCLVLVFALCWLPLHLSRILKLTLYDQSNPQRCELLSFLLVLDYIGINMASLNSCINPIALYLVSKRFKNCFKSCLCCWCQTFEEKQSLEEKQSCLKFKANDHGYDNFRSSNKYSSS
T2 sequence (P26684 whole entry, looked up): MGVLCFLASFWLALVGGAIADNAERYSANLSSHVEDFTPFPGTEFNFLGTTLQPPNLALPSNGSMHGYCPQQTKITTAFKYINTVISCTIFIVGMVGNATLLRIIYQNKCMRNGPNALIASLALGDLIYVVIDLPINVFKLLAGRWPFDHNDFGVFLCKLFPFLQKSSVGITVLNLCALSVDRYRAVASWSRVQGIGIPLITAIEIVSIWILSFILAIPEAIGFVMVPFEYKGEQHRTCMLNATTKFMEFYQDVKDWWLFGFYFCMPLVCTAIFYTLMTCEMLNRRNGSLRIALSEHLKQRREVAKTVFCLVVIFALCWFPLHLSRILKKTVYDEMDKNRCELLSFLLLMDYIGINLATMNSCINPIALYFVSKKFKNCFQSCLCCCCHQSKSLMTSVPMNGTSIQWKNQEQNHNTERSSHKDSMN

[3] = molecular target: T2, Endothelin receptor (Rattus norvegicus); assay: In vivo prevention of ET-1-induced sudden death in 5 rats by pretreatment with endothelin receptor antagonist at a dose of 100 mg/kg p.o.; 0/5; format: functional, organism-based; design: dose 100 mg/kg; how it was run: as §1
[4] = molecular target: T2, Endothelin receptor (Rattus norvegicus); assay: In vivo prevention of ET-1-induced sudden death in 6 rats by pretreatment with endothelin receptor antagonist at a dose of 10 mg/kg p.o.; 6/6; format: functional, organism-based; design: dose 10 mg/kg; how it was run: as §1
[5] = molecular target: T2, Endothelin receptor (Rattus norvegicus); assay: In vivo prevention of ET-1-induced sudden death in 6 rats by pretreatment with endothelin receptor antagonist at a dose of 30 mg/kg p.o.; 2/6; format: functional, organism-based; design: dose 30 mg/kg; how it was run: as §1
[6] = molecular target: T3, Endothelin receptor type B (Homo sapiens, UniProt P24530); assay: (§2) Binding affinity towards human Endothelin B receptor by measuring its ability to displace [125I]ET-3 from CHO cells; format: cell-based
T3 sequence (P24530 whole entry): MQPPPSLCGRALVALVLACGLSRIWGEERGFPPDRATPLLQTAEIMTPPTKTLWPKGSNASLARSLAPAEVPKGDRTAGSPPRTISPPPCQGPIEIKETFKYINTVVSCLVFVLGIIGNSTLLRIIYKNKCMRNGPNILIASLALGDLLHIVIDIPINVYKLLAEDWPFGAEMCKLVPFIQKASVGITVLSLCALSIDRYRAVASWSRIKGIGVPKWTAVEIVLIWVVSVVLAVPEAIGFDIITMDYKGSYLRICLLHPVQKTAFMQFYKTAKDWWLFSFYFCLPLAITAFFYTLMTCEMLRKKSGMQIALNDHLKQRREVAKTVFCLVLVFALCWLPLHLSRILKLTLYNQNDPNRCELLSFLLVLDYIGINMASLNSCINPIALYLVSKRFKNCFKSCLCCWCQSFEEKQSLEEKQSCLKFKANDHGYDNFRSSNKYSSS
How it was run: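 Membranes ([…]) from stably transfected CHO cells expressing human ET_A or ET_B receptors, or guinea pig cerebellum (ET_B), incubated with 25 pmol/L [125I]ET-1 or [125I]ET-3 with or without drugs; nonspecific binding defined with […] ET-1.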

[7] = molecular target: T3, Endothelin receptor type B; assay: as §2; format: cell-based; remark: listed apart in the source
Rattus norvegicus [8] = assay: Ability to protect rats from ET-1 induced sudden death in rats after intravenous administration; format: functional
How it was run: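 Male Sprague-Dawley rats (280-320 g) received antagonist intravenously and were then challenged with ET-1 (6 nmol/kg) injected into a tail vein, a dose that causes lethality within minutes. ED100 was the intravenous dose giving complete protection from sudden death.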

[9] = molecular target: T2, Endothelin receptor (Rattus norvegicus); assay: In vivo prevention of ET-1-induced sudden death in 5 rats by pretreatment with endothelin receptor antagonist at a dose of 10 mg/kg p.o.; 5/5; format: functional, organism-based; design: dose 10 mg/kg; how it was run: as §1
[10] = molecular target: T2, Endothelin receptor (Rattus norvegicus); assay: In vivo prevention of ET-1-induced sudden death in 6 rats by pretreatment with endothelin receptor antagonist at a dose of 30 mg/kg p.o.; 0/6; format: functional, organism-based; design: dose 30 mg/kg; how it was run: as §1
Rattus norvegicus [11] = assay: Ability to protect rats from ET-1 induced sudden death in after peroral administration; format: functional; how it was run: as §1
[12] = molecular target: T2, Endothelin receptor (Rattus norvegicus); assay: In vivo prevention of ET-1-induced sudden death in 9 rats by pretreatment with endothelin receptor antagonist at a dose of 30 mg/kg p.o.; 9/9; format: functional, organism-based; design: dose 30 mg/kg; how it was run: as §1

How did the Ki (Endothelin-1 receptor) turn out when CCc1cc(CC)nc(OC(C(=O)O)C(OC)(c2ccccc2)c2ccccc2)n1 (stereo unspecified) was run?
Its Ki is 0.001 µM.

With COc1cccc(C(OC)(c2cccc(OC)c2)C(Oc2nc(OC)cc(OC)n2)C(=O)O)c1 (stereo unspecified) as the molecule, how does the Ki (Endothelin-1 receptor) read?
Its Ki is 0.022 µM.

COc1cc(OC)nc(OC(C(=O)O)C(OC)(c2cccc(C)c2)c2cccc(C)c2)n1 (stereo unspecified) was tested. Which Ki (Endothelin-1 receptor) did it give?
Its Ki is 0.024 µM.

Which Kb (Oryctolagus cuniculus) does the source give for Cc1noc(NS(=O)(=O)c2cccc3c(N(C)C)cccc23)c1C [BMS-182874] here?
The Kb was 0.0813 µM.

And the ED100 (Rattus norvegicus [1]; po)?
Its ED100 is > 100 mg/kg.

And the Lethality [2]?
Its Lethality is 6.

Which Kb (Oryctolagus cuniculus) does the source give for CCCOc1ccc2c(c1)[C@@H](c1ccc(OC)cc1OCC(=O)O)[C@H](C(=O)O)[C@H]2c1ccc2c(c1)OCO2 [SB-209670] here?
Its Kb is 0.000158 µM.

What about the ED100 (Rattus norvegicus [1]) of the same molecule?
The ED100 was 100 mg/kg.

How did the Ki (Endothelin-1 receptor) turn out when COc1cc(OC)nc(OC(C(=O)O)C(OC)(c2cccc(F)c2)c2cccc(F)c2)n1 (stereo unspecified) was run?
The Ki was 0.011 µM.

How did the Ki (Endothelin-1 receptor) turn out when COc1nc(OC(C(=O)O)C(OC)(c2ccccc2)c2ccccc2)nc2c1CCO2 (stereo unspecified) was run?
The Ki was 0.0009 µM.

And the Kb (Oryctolagus cuniculus)?
The Kb was 0.000933 µM.

What about the ED100 (Rattus norvegicus [1]) of the same molecule?
The ED100 was 100 mg/kg.

And the Lethality [3]?
The Lethality was 0.

And the Lethality [4]?
Its Lethality is 6.

And the Lethality [5]?
Its Lethality is 2.

What does the source list for COC(=O)C(Oc1nc(OC)cc(OC)n1)C(C)(Oc1ccc(SC)cc1)c1ccccc1 (stereo unspecified)?
Ki [6]: 4.7 µM; Ki (Endothelin-1 receptor): 0.16 µM

For CCc1cc(C)nc(OC(C(=O)O)C(OC)(c2ccccc2)c2ccccc2)n1 (stereo unspecified), which Ki (Endothelin-1 receptor) is on record?
Its Ki is 0.0007 µM.

Which results are given for COc1cc(OC)nc(OC(C(=O)O)C(OC)(c2ccccc2)c2ccccc2)n1 (stereo unspecified)?
Ki [7]: 0.371 µM; Kb (Oryctolagus cuniculus): 0.0457 µM; ED100 (Rattus norvegicus [8]): 10 mg/kg; ED100 (Rattus norvegicus [1]): 30 mg/kg; Lethality [9]: 5; Lethality [10]: 0

COc1cc(OC)nc(OC(C(=O)O)C(O)(c2ccccc2)c2ccccc2)n1 (stereo unspecified) was tested. Which Ki (Endothelin-1 receptor) did it give?
The Ki was 0.13 µM.

How did the Ki (Endothelin-1 receptor) turn out when COc1cc(OC)nc(OC(C(=O)O)C(OC)(c2ccccc2F)c2ccccc2F)n1 (stereo unspecified) was run?
Its Ki is 0.15 µM.

How did the Ki (Endothelin-1 receptor) turn out when CCOc1cc(OCC)nc(OC(C(=O)O)C(OC)(c2ccccc2)c2ccccc2)n1 (stereo unspecified) was run?
Its Ki is 0.174 µM.

For COc1cc(OC)nc(OC(C(=O)O)C(OC)(c2ccc(C)cc2)c2ccc(C)cc2)n1 (stereo unspecified), which Ki (Endothelin-1 receptor) is on record?
Its Ki is 0.2 µM.

For COC(c1ccccc1)(c1ccccc1)C(Oc1nc(C)cc(C)n1)C(=O)O (stereo unspecified), which Ki (Endothelin-1 receptor) is on record?
The Ki was 0.001 µM.

Which results are given for COC(=O)C(Oc1nc(OC)cc(OC)n1)C(C)(Oc1ccc(C(C)C)cc1)c1ccccc1 (stereo unspecified)?
Ki [6]: 3 µM; Ki (Endothelin-1 receptor): 0.25 µM

How did the Ki (Endothelin-1 receptor) turn out when COc1cc(C)nc(OC(C(=O)O)C(OC)(c2ccccc2)c2ccccc2)n1 (stereo unspecified) was run?
The Ki was 0.00012 µM.

Which Ki (Endothelin-1 receptor) does the source give for COc1cc(OC)nc(OC(C(=O)O)C(OCCC(C)(C)C)(c2ccccc2)c2ccccc2)n1 (stereo unspecified) here?
Its Ki is 0.34 µM.

COc1cccc(Oc2c(NS(=O)(=O)c3ccc(C(C)(C)C)cc3)ncnc2OCCO)c1 was tested. Which Kb (Oryctolagus cuniculus) did it give?
Its Kb is > 1 µM.

And the ED100 (Rattus norvegicus [1])?
The ED100 was >100 mg/kg.

How did the Ki (Endothelin-1 receptor) turn out when COc1nc(OC(C(=O)O)C(OC)(c2ccccc2)c2ccccc2)nc2c1CCC2 (stereo unspecified) was run?
Its Ki is 0.0004 µM.

What about the Kb (Oryctolagus cuniculus) of the same molecule?
The Kb was 0.000575 µM.

What about the ED100 (Rattus norvegicus [11]) of the same molecule?
Its ED100 is 100 mg/kg.

And the Lethality [3]?
The Lethality was 0.

And the Lethality [12]?
The Lethality was 9.

For COc1cc(OC)nc(OC(C(=O)O)C(OC)(c2ccc(Cl)cc2)c2ccc(Cl)cc2)n1 (stereo unspecified), which Ki (Endothelin-1 receptor) is on record?
Its Ki is 0.245 µM.
